For the first assay, the target named is T1, OR2M7 (Homo sapiens) (UniProt Q8NG81).
T1 sequence (whole entry): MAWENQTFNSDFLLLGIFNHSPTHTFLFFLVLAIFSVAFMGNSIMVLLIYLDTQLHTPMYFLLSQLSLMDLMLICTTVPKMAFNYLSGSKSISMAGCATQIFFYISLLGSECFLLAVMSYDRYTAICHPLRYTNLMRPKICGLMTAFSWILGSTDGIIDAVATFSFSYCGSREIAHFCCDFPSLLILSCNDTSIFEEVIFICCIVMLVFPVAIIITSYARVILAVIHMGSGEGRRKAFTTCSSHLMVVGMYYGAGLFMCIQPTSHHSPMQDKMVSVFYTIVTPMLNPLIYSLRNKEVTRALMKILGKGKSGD
The conditions noted are these: stereoisomer not certain. The method, boiled down:
(§1)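 Values were gathered from published papers (main text and supplementary material), with extra details requested from the original authors when needed, and checked for typos and inconsistencies. Each receptor–molecule pair is called responsive (active) if the original authors judged the measured signal statistically different from baseline, and non-responsive (inactive) otherwise. Assay methods varied by source, often transient mammalian cell-line luciferase assays. Recorded details include cell line, G-protein, co-transfected protein and tags.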
On to `CCC1OC(C)=C(O)C1=O` (stereo not drawn), for which the “odorant receptor agonist call” value was “inactive”. In the case of `CC(=O)OCc1ccccc1`, the “odorant receptor agonist call” value is “inactive”. The same measure, in the same setting: next, `CC1=C(O)C(=O)OC1C` (stereo not drawn): “inactive”; `Cc1cnc(C)c(C)n1`: “inactive”.

A further assay addresses T2, OR2S2 (Homo sapiens) (UniProt Q9NQN1).
T2 sequence (whole entry): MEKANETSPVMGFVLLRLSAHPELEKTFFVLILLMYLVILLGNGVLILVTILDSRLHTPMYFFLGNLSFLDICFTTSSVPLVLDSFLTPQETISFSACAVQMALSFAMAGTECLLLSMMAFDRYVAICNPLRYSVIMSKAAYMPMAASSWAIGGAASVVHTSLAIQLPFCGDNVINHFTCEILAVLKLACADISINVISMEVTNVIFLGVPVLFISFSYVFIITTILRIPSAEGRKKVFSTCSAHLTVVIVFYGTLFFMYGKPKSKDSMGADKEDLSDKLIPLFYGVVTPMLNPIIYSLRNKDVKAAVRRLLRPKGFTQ
The conditions noted are these: stereoisomer not certain. The method, boiled down: as §1
For `CCC1OC(C)=C(O)C1=O` (stereo not drawn), the “odorant receptor agonist call” value was “inactive”. On the same count and under the same terms, the same measure for `CC1=C(O)C(=O)OC1C` (stereo not drawn): “inactive”; for `Cc1cnc(C)c(C)n1`: “inactive”.

A further assay addresses T3, OR2T1 (Homo sapiens) (UniProt O43869).
T3 sequence (whole entry): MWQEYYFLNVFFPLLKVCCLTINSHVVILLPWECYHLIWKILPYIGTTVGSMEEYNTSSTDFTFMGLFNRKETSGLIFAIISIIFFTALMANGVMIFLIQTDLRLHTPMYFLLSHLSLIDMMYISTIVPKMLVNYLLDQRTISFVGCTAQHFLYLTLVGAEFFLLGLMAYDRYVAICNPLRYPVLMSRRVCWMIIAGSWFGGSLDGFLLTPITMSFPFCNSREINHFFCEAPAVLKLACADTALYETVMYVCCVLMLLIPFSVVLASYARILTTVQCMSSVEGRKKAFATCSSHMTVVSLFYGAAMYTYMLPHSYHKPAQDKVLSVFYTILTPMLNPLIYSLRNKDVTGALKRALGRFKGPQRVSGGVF
The conditions noted are these: stereoisomer not certain. In a few lines:
as §1
`CCC1OC(C)=C(O)C1=O` (stereo not drawn): the “odorant receptor agonist call” value is “inactive”. The same measure, in the same setting: the same measure for `CC1=C(O)C(=O)OC1C` (stereo not drawn): “inactive”. With `Cc1cnc(C)c(C)n1`, the “odorant receptor agonist call” value is “inactive”.

The target of another assay is T4, OR2T10 (Homo sapiens) (UniProt Q8NGZ9).
T4 sequence (whole entry): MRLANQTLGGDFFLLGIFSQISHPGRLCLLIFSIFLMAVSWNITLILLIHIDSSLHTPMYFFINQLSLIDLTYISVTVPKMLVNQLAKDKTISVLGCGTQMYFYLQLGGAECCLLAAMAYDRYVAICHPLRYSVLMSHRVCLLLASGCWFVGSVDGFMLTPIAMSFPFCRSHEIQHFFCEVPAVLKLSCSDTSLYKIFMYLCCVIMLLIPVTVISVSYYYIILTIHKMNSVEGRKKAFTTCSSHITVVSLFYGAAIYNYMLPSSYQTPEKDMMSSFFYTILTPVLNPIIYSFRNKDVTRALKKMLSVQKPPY
The conditions noted are these: stereoisomer not certain. In a few lines:
as §1
Regarding `CCC(=O)C=CC1C(C)=CCCC1(C)C` (stereo not drawn), the “odorant receptor agonist call” value was “inactive”. In the case of `CCc1ccc(CC(C)(C)C=O)cc1`, the “odorant receptor agonist call” value was “inactive”. Same read-out and setting: next, `CC(CC=O)c1ccc(C(C)(C)C)cc1` (stereo not drawn): “inactive”; `CC1=CCC2CC1C2(C)C` (stereo not drawn): “inactive”; `Cc1occc(=O)c1OC(=O)C(C)C`: “active”. On the same count and under the same terms, the same measure for `Cc1ccc(C(C)C)cc1O`: “inactive”; for `CCCCCC1COCCC1OC(C)=O` (stereo not drawn): “inactive”. Same read-out and setting: the same measure for `CC(C)CCCC(C)(C)O`: “inactive”; for `CC(C)(C)C1CCCCC1OCCCCO` (stereo not drawn): “inactive”. Take `COc1ccc(C)cc1`: the “odorant receptor agonist call” value is “inactive”. Same read-out and setting: the same measure for `CCC=C(C)C(O)CCCCC` (stereo not drawn): “inactive”. Same read-out and setting: next, `C=CCOC(=O)COCCC(C)C`: “inactive”. Still for that read-out and setting: the same measure for `C=CC(C)(O)CCC=C(C)CCC=C(C)C` (stereo not drawn): “inactive”; for `CC(=O)C=CC1=C(C)CCCC1(C)C`: “inactive”. `COC1CC2CC1C1CC(C=O)CC21` (stereo not drawn): the “odorant receptor agonist call” value is “inactive”. The same measure, in the same setting: the same measure for `CCCCC1CCC(=O)O1` (stereo not drawn): “inactive”. Same read-out and setting: the same measure for `CC(C)=CCCC(C)CC=O` (stereo not drawn): “inactive”; for `CC1CC(C)(c2ccccc2)CO1` (stereo not drawn): “inactive”. On the same count and under the same terms, the same measure for `OCc1ccccc1`: “inactive”; for `CCC1OC(C)=C(O)C1=O` (stereo not drawn): “inactive”; for `CC(=O)OCc1ccccc1`: “inactive”.

Consider `CCCCCCCCC(OC(C)=O)OC(C)=O`, for which the “odorant receptor agonist call” value is “inactive”. Same read-out and setting: the same measure for `CCOC(=O)CC1(C)OCCO1`: “inactive”; for `CC1=C(O)C(=O)OC1C` (stereo not drawn): “inactive”. The same measure, in the same setting: the same measure for `Cc1cnc(C)c(C)n1`: “inactive”. Same read-out and setting: the same measure for `C=CC(C)(CCC=C(C)C)OC(C)=O` (stereo not drawn): “inactive”. As to `CCCC(C)C(=O)OCC` (stereo not drawn), the “odorant receptor agonist call” value is “inactive”. Still for that read-out and setting: next, `CCCCCC1C(=O)CCC1CC(=O)OC` (stereo not drawn): “inactive”.

(Values after the M2OR odorant receptor database.)
